In brackets after ≈: the same amount, converted by molar mass. Activity calls are given as the source filed them. The rule behind the calls is not given here. *1 amine or outer side, *2 acyl side, *3 side chain or, on linkers, in order; H or OH if unused. Where a SMILES comes first, the peptide text is derived from it. [ ]: non-standard residue; d: D form. The star is where a group is joined. X1 = O=C([C@H](Cc1c[nH]c2ccccc12)N(Cc1ccccc1)[*:1])[*:2]; Palmitoyl = CCCCCCCCCCCCCCCC(=O)*; Tos = Cc1ccc(S(=O)(=O)*)cc1; Bz = O=C(c1ccccc1)*
What was measured:
Xanthomonas vesicatoria [1] = assay: Antibacterial activity against Xanthomonas vesicatoria 2133-2 after 48 hr by broth dilution method; type: functional; details: 2133-2, 48 h
Summary of the method: (§1)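 Broth microdilution in tryptic soy broth with bacteria from a 10⁸ CFU/ml suspension. Final peptide levels were 750 down to 25 μM, or 250 to 3.12 μM for cecropin A. Plates were held at 25°C with OD600 read hourly for 48 h, in duplicate wells, and the run was repeated twice. MIC is the lowest concentration with no growth at 48 h.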

Xanthomonas vesicatoria [2] = assay: Antibacterial activity against Xanthomonas vesicatoria 2133-2 assessed as growth inhibition after 48 hr; type: functional; details: 2133-2, 48 h, read-out: ED50 (the source's name)
Summary of the method: (§2)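 Growth was read as OD600 every hour for 48 h at 25°C in tryptic soy broth across a peptide dilution series, in duplicate, repeated twice. Growth is the area under the curve, and inhibition is given as % of the water control. ED50 comes from a probit-dose model fitted by nonlinear least squares.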

Erwinia amylovora [3] = assay: Antibacterial activity against Erwinia amylovora PMV6076 after 48 hr by broth dilution method; type: functional; details: PMV6076, 48 h; summary of the method: as §1
[4] = system: Pseudomonas syringae pv. syringae; assay: Antibacterial activity against Pseudomonas syringae pv. syringae EPS94 assessed as growth inhibition after 48 hr; type: functional; details: EPS94, 48 h, read-out: ED50 (the source's name); summary of the method: as §2
[5] = Hemolytic activity against Homo sapiens (human) RBC assessed as hemoglobin release after 1 hr; type: ADME, cell-based, Erythrocyte; details: red blood cells, read-out: HD50
Summary of the method: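 Fresh EDTA-anticoagulated human blood was washed in Tris buffer (10 mM Tris, 150 mM NaCl, pH 7.2) and used as a 5% suspension. Equal volumes of cells and peptide at 800 to 12.5 μM were shaken for 1 h at 37°C, then centrifuged. Supernatant A540 was taken relative to buffer and a melittin full-lysis control. HD50 was derived by probit fit.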

Erwinia amylovora [6] = assay: Antibacterial activity against Erwinia amylovora PMV6076 assessed as growth inhibition after 48 hr; type: functional; details: PMV6076, 48 h, read-out: ED50 (the source's name); summary of the method: as §2
[7] = system: Pseudomonas syringae pv. syringae; assay: Antibacterial activity against Pseudomonas syringae pv. syringae EPS94 after 48 hr by broth dilution method; type: functional; details: EPS94, 48 h; summary of the method: as §1
[8] = system: Pseudomonas syringae pv. syringae; assay: Antibacterial activity against Pseudomonas syringae pv. syringae EPS94 at 25 to 750 uM after 48 hr by broth dilution method; type: functional, organism-based; summary of the method: as §1
Erwinia amylovora [9] = assay: Antibacterial activity against Erwinia amylovora PMV6076 at 25 to 750 uM after 48 hr by broth dilution method; type: functional, organism-based; summary of the method: as §1
Xanthomonas vesicatoria [10] = assay: Antibacterial activity against Xanthomonas vesicatoria 2133-2 at 25 to 750 uM after 48 hr by broth dilution method; type: functional, organism-based; summary of the method: as §1
[11] = Stability of the compound in tris buffer at pH 7.6 at 50 ug/ml after 45 min by HPLC method in presence of proteinase K; details: pH 7.6, 0.75 h
[12] = system: Pseudomonas syringae pv. syringae; assay: Bactericidal activity against Pseudomonas syringae pv. syringae EPS94 assessed as decrease in survival at 5 uM after 48 hr; type: functional, organism-based
Summary of the method: (§3)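 LB broth cultures at 4 × 10⁶ CFU/ml were exposed to 5 μM peptide. Samples taken every 30 min over 3 h were diluted 10-fold and plated on LB agar. Colonies were counted after 48 h at 25°C, and survival is expressed as % of the starting count.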

Erwinia amylovora [13] = assay: Bactericidal activity against Erwinia amylovora PMV6076 assessed as decrease in survival at 5 uM after 48 hr; type: functional, organism-based; summary of the method: as §3
Xanthomonas vesicatoria [14] = assay: Bactericidal activity against Xanthomonas vesicatoria 2133-2 assessed as decrease in survival at 5 uM after 48 hr; type: functional, organism-based; summary of the method: as §3
Xanthomonas vesicatoria [15] = assay: Bactericidal activity against Xanthomonas vesicatoria 2133-2 assessed as decrease in survival at 5 uM after 90 min; type: functional, organism-based; summary of the method: as §3

Compound | MIC (Xanthomonas vesicatoria [1]) [µM] | MIC (Erwinia amylovora [3]) [µM] | MIC [7] [µM] | Stability [11] | EC50 (Xanthomonas vesicatoria [2]) [µM] | EC50 [4] [µM] | HC50 at 1 h [5] [µM] | EC50 (Erwinia amylovora [6]) [µM] | Activity [8] | Activity (Erwinia amylovora [9]) | Activity (Xanthomonas vesicatoria [10]) | Activity [12] | Activity (Erwinia amylovora [13]) | Activity (Xanthomonas vesicatoria [14]) | Activity (Xanthomonas vesicatoria [15])
CC[C@H](C)[C@H](NC(=O)[C@H](CCCCN)NC(=O)[C@H](CCCCN)NC(=O)[C@H](Cc1ccccc1)NC(=O)[C@H](CC(C)C)NC(=O)[C@H](CCCCN)NC(=O)[C@@H](N)CCCCN)C(=O)N[C@@H](CC(C)C)C(=O)N[C@@H](CCCCN)C(=O)N[C@@H](CCCCN)C(=O)N[C@@H](CC(C)C)C(N)=O |  |  |  |  |  |  |  |  | inactive | inactive | inactive |  |  |  | 
CCCCCCCCCCCCCCCC(=O)N[C@@H](Cc1c[nH]c2ccccc12)C(=O)N[C@@H](CCCCN)C(=O)N[C@@H](CC(C)C)C(=O)N[C@@H](Cc1ccccc1)C(=O)N[C@@H](CCCCN)C(=O)N[C@@H](CCCCN)C(=O)N[C@H](C(=O)N[C@@H](CC(C)C)C(=O)N[C@@H](CCCCN)C(=O)N[C@H](C(=O)N[C@@H](CC(C)C)C(N)=O)C(C)C)[C@@H](C)CC (Palmitoyl-WKLFKKILKVL-NH2) | 25 (≈ 41.3 µg/mL) | 50 (≈ 82.7 µg/mL) | 50 (≈ 82.7 µg/mL) |  | 14.7 | 56.8 | 6 | 60 |  |  |  |  |  |  | 
CC[C@H](C)[C@H](NC(=O)[C@H](CCCCN)NC(=O)[C@H](CCCCN)NC(=O)[C@H](Cc1ccccc1)NC(=O)[C@H](CC(C)C)NC(=O)[C@H](CCCCN)NC(=O)[C@@H](N)CCCCN)C(=O)N[C@@H](CC(C)C)C(=O)N[C@@H](CCCCN)C(=O)N[C@H](C(=O)N[C@@H](CC(C)C)C(N)=O)C(C)C [KKLFKKILKVL-NH2] | 12 (≈ 16.3 µg/mL) | 5 (≈ 6.78 µg/mL) | 2 (≈ 2.71 µg/mL) | Unstable | 7.3 | 1.6 | 334 | 4.3 |  |  |  | Active | Active | Active | 
H-FKLFKKILKVL-NH2 |  |  |  |  |  |  |  |  | inactive | inactive | inactive |  |  |  | 
H-LKLFKKILKVL-NH2 | 10 | 5 | 5 | Unstable | 4.1 | 3.2 | 190 | 4.3 |  |  |  | Active | Active | Active | 
H-WKLFKKILKKL-NH2 |  |  |  |  |  |  |  |  | inactive | inactive | inactive |  |  |  | 
H-WKLFKKILKVL-NH2 | 7 | 7 | 7 | Unstable | 3.6 | 5.5 | 104 | 5.5 |  |  |  | Active | Active | Active | 
H-YKLFKKILKVL-NH2 |  |  |  |  |  |  |  |  | inactive | inactive | inactive |  |  |  | 

The next lines start with results.

MIC (Xanthomonas vesicatoria [1]) [µM] | MIC (Erwinia amylovora [3]) [µM] | MIC [7] [µM] | Stability [11] | Compound | EC50 (Xanthomonas vesicatoria [2]) [µM] | EC50 [4] [µM] | HC50 at 1 h [5] [µM] | EC50 (Erwinia amylovora [6]) [µM] | Activity [8] | Activity (Erwinia amylovora [9]) | Activity (Xanthomonas vesicatoria [10]) | Activity [12] | Activity (Erwinia amylovora [13]) | Activity (Xanthomonas vesicatoria [14]) | Activity (Xanthomonas vesicatoria [15])
2 (≈ 2.96 µg/mL) | 2 (≈ 2.96 µg/mL) | 2 (≈ 2.96 µg/mL) |  | CC[C@H](C)[C@H](NC(=O)[C@H](CCCCN)NC(=O)[C@H](CCCCN)NC(=O)[C@H](Cc1ccccc1)NC(=O)[C@H](CC(C)C)NC(=O)[C@H](CCCCN)NC(=O)[C@@H](N)Cc1c[nH]c2ccccc12)C(=O)N[C@@H](CC(C)C)C(=O)N[C@@H](CCCCN)C(=O)N[C@@H](Cc1ccc(O)cc1)C(=O)N[C@@H](CC(C)C)C(N)=O | 2.3 | 2.7 | 42 | 3.2 |  |  |  |  |  |  | 
< 2 | 15 (≈ 22.8 µg/mL) | 15 (≈ 22.8 µg/mL) | Unstable | CC[C@H](C)[C@H](NC(=O)[C@H](CCCCN)NC(=O)[C@H](CCCCN)NC(=O)[C@H](Cc1ccccc1)NC(=O)[C@H](CC(C)C)NC(=O)[C@H](CCCCN)NC(=O)[C@H](Cc1c[nH]c2ccccc12)NC(=O)c1ccccc1)C(=O)N[C@@H](CC(C)C)C(=O)N[C@@H](CCCCN)C(=O)N[C@H](C(=O)N[C@@H](CC(C)C)C(N)=O)C(C)C (Bz-WKLFKKILKVL-NH2) |  | 9.5 | 11 | 15.1 |  |  |  |  |  |  | 
2 (≈ 3.01 µg/mL) | 7 (≈ 10.5 µg/mL) | 5 (≈ 7.53 µg/mL) |  | CC[C@H](C)[C@H](NC(=O)[C@H](CCCCN)NC(=O)[C@H](CCCCN)NC(=O)[C@H](Cc1ccccc1)NC(=O)[C@H](CC(C)C)NC(=O)[C@H](CCCCN)NC(=O)[C@H](Cc1c[nH]c2ccccc12)NCc1ccccc1)C(=O)N[C@@H](CC(C)C)C(=O)N[C@@H](CCCCN)C(=O)N[C@H](C(=O)N[C@@H](CC(C)C)C(N)=O)C(C)C (H-[X1]KLFKKILKVL-NH2) | 2.5 | 3.8 | 30 | 5 |  |  |  | Active | inactive | Active | 
< 2 | 12 (≈ 18.8 µg/mL) | 12 (≈ 18.8 µg/mL) |  | CC[C@H](C)[C@H](NC(=O)[C@H](CCCCN)NC(=O)[C@H](CCCCN)NC(=O)[C@H](Cc1ccccc1)NC(=O)[C@H](CC(C)C)NC(=O)[C@H](CCCCN)NC(=O)[C@H](Cc1c[nH]c2ccccc12)NS(=O)(=O)c1ccc(C)cc1)C(=O)N[C@@H](CC(C)C)C(=O)N[C@@H](CCCCN)C(=O)N[C@H](C(=O)N[C@@H](CC(C)C)C(N)=O)C(C)C (Tos-WKLFKKILKVL-NH2) |  | 6.9 | 10 | 11.2 |  |  |  |  |  |  | 
2 (≈ 2.81 µg/mL) | 2 (≈ 2.81 µg/mL) | 2 (≈ 2.81 µg/mL) | Stable | CC[C@H](C)[C@H](NC(=O)[C@H](CCCCN)NC(=O)[C@H](CCCCN)NC(=O)[C@H](Cc1ccccc1)NC(=O)[C@H](CC(C)C)NC(=O)[C@H](CCCCN)NC(=O)[C@@H](N)CCCCN)C(=O)N[C@@H](CC(C)C)C(=O)N[C@@H](CCCCN)C(=O)N[C@@H](Cc1ccccc1)C(=O)N[C@@H](CC(C)C)C(N)=O [KKLFKKILKFL-NH2] | 1.9 | 2.1 | 203 | 2.5 |  |  |  | Active | Active |  | Active
2 | 10 | 7 | Unstable | Ac-WKLFKKILKVL-NH2 | 2 | 4.3 | 17 | 9 |  |  |  |  |  |  | 
< 2 | 5 | 5 |  | H-WKLFKKILKFL-NH2 |  | 1.9 | 32 | 1.3 |  |  |  |  |  |  | 
< 2 | 5 | 5 |  | H-WKLFKKILKWL-NH2 |  | 2.5 | 26 | 3 |  |  |  |  |  |  | 

— ChEMBL document CHEMBL3045113, “Inhibition of plant-pathogenic bacteria by short synthetic cecropin A-melittin hybrid peptides” (Appl Environ Microbiol, 2006)
